Assay results of several laboratories.
Protocols differ between the studies behind these lines.
FLT3: Receptor-type tyrosine-protein kinase FLT3 (FLT3, Homo sapiens, UniProt P36888)
FLT3 N841I: Receptor-type tyrosine-protein kinase FLT3 (FLT3, Homo sapiens, UniProt P36888, N841I)
FLT3 R834Q: Receptor-type tyrosine-protein kinase FLT3 (FLT3, Homo sapiens, UniProt P36888, R834Q)
FLT3 D835H: Receptor-type tyrosine-protein kinase FLT3 (FLT3, Homo sapiens, UniProt P36888, D835H)
FLT3 D835V: Receptor-type tyrosine-protein kinase FLT3 (FLT3, Homo sapiens, UniProt P36888, D835V)
FLT3 D835Y: Receptor-type tyrosine-protein kinase FLT3 (FLT3, Homo sapiens, UniProt P36888, D835Y)
FLT3 autoinhibited: Receptor-type tyrosine-protein kinase FLT3, autoinhibited (FLT3, Homo sapiens, UniProt P36888)

Compound | target | test | setting | remaining binding [%]
CN(CCCC(F)(F)F)c1nccc(-c2cnn3ncccc23)n1 | FLT3 | binding | 1 µM | 63
CCCOc1ccc([C@@H]2[C@@H](C(=O)O)[C@H](c3ccc4c(c3)OCO4)CN2CC(=O)Nc2c(CC)cccc2CC)cc1 | FLT3 N841I | cell-free assay, competition with immobilised ligand | 1 µM | 88
Cc1cnc(Nc2ccc(C(=O)N3CCC(N4CCCC4)CC3)cc2)nc1-c1cc2ccccc2s1 | FLT3 R834Q | binding, competition with immobilised ligand | 1 µM | 6.2
CN(c1nccc(-c2cnn3ncccc23)n1)C1CC1 | FLT3 D835H | binding | 1 µM | 100
CN1CCN(c2ccc(Nc3nccc(-c4ccccc4)n3)cc2C(F)(F)F)CC1 | FLT3 D835V | binding | 10 µM | 0
O=C(c1ccc(Nc2ncc(Cl)c(-c3ccc(Cl)s3)n2)cc1)N1CCC(N2CCCC2)CC1 | Receptor-type tyrosine-protein kinase FLT3 (FLT3, Homo sapiens, UniProt P36888, ITD) | binding, competition with immobilised ligand | 1 µM | 0.35
COc1cnc(Nc2cccc(S(N)(=O)=O)c2)nc1N1CCN(c2ccccc2)C(=O)C1 | FLT3 D835V | binding, competition with immobilised ligand | 1 µM | 42
N[C@H]1CCN(c2nccc(-c3cnn4ncccc34)n2)C1 | FLT3 D835Y | binding | 1 µM | 97
CNC(=O)[C@@H]1CC[C@@H](n2c(-c3ccc4cnccc4c3)nc3ccc(C(=O)NCc4cccc(C(N)=O)c4)cc32)C1 | FLT3 autoinhibited | binding, competition with immobilised ligand | 1 µM | 91
CO[C@H]1CC[C@H](CNc2ccc(S(=O)(=O)NC(=O)c3ccc(N4CCN(CC5=C(c6ccc(Cl)cc6)CC(C)(C)CC5)CC4)cc3Oc3cnc4[nH]ccc4c3)cc2[N+](=O)[O-])CC1 | FLT3 D835V | cell-free assay, competition with immobilised ligand | 1 µM | 100
O=C(NCCCN1CCOCC1)c1ccc(Nc2ncc(Cl)c(-c3ccc(Cl)s3)n2)cc1 | FLT3 D835V | binding, competition with immobilised ligand | 1 µM | 1.3
COc1ncc2cc3ccccc3nc2c1C#N | FLT3 autoinhibited | cell-free assay, competition with immobilised ligand | 5 µM | 100
C[C@@H]1CCN(c2nccc(-c3cnn4ncccc34)n2)C1 | FLT3 D835H | binding | 1 µM | 100
O=C(c1ccc(Nc2ncc(Cl)c(-c3cc4ccccc4s3)n2)cc1)N1CCC(N2CCCC2)CC1 | FLT3 R834Q | binding, competition with immobilised ligand | 1 µM | 11
CS(=O)(=O)c1cc(C2(NC(=O)c3cncc4c3cnn4-c3ccc(F)cc3)CC2)ccn1 | FLT3 D835V | cell-free assay, competition with immobilised ligand | 1 µM | 100
Cc1cnn2ncc(-c3ccnc(N(C)C)n3)c2c1 | FLT3 | binding | 1 µM | 98
Cc1cc(-n2nc(Cc3cc(F)cc(C(F)(F)F)c3)nc2C)ccc1C(N)=O | FLT3 | cell-free assay, competition with immobilised ligand | 1 µM | 100
COc1ccnn2ncc(-c3ccnc(N(C)C)n3)c12 | FLT3 N841I | binding | 1 µM | 100
CCCCN(CCCC)C(=O)CN1C[C@@H](c2cc(OC)c3c(c2)OCO3)[C@H](C(=O)O)[C@H]1CC(C)(C)CCC | FLT3 autoinhibited | cell-free assay, competition with immobilised ligand | 1 µM | 97.4
Nc1ncc2c(n1)-c1c([nH]c3ccc(C#CC4CC4)cc13)CCCC2 | FLT3 D835Y | binding, competition with immobilised ligand | 1 µM | 89
CC1CCCN1c1nccc(-c2cnn3ncccc23)n1 (stereo not shown) | FLT3 D835V | binding | 1 µM | 79
NS(=O)(=O)c1cc(NC(=O)C2(c3ccccc3Cl)CC2)ccc1Oc1cccc(Cl)c1 | FLT3 R834Q | cell-free assay, competition with immobilised ligand | 1 µM | 100
